{"data": "Experimental data pooled from the literature", "observed": "cell growth or viability", "note": "Compare with care: the assays were run in different laboratories."}
{"Structure (SMILES)": "O=C(NCc1ccc(Cl)cc1)C1CC1c1ccccc1 (stereo not drawn)", "cell line": "BHK-21", "technique": "MTT", "CC50 [µM]": "> 100"}
{"Structure (SMILES)": "CC(=O)c1cccc(NC(=O)C(=O)[C@H](CC(C)C)NC(=O)[C@H](CC(C)C)NC(=O)[C@H](CC(C)C)NC(=O)OCc2ccccc2)c1", "cell line": "Vero", "technique": "ATP luminescence", "time": "48 h", "CC50 [µM]": 17.7}
{"Structure (SMILES)": "C=CC(=O)Nc1cccc(-c2snc3cc(-c4ccc(N)c(OC)c4)cnc23)c1", "cell line": "Vero", "technique": "resazurin", "CC50 [µM]": 21}
{"Structure (SMILES)": "O=C(Nc1ncc([N+](=O)[O-])s1)c1ccco1", "cell line": "BHK-21", "technique": "MTT", "CC50 [µM]": "> 10"}
{"Structure (SMILES)": "COc1cc(Nc2ccnc3ccc(Br)cc23)cc(OC)c1OC", "cell line": "Vero", "technique": "resazurin", "CC50 [µM]": 28.6}
{"Structure (SMILES)": "OCCCCCCC1COOC2(CCCCCCCCCCC2)OOC1", "cell line": "BHK-21", "technique": "WST-1", "time": "72 h", "CC50 [µM]": 3.4}
{"Structure (SMILES)": "Clc1ccc(CCC(Cn2ccnc2)Sc2c(Cl)cccc2Cl)cc1 (stereo not drawn)", "cell line": "Vero", "technique": "WST-1", "time": "18 h", "CC50 [µM]": 34.9}
{"Structure (SMILES)": "O=C(Nc1ncc([N+](=O)[O-])s1)c1cc(Cl)ccc1Cl", "cell line": "BHK-21", "technique": "MTT", "CC50 [µM]": "> 100"}
{"Structure (SMILES)": "Cc1cc(N)c2cc(NC(=O)Nc3ccc4nc(C)cc(N)c4c3)ccc2n1", "cell line": "BHK-21", "technique": "MTT", "time": "42 h", "CC50 [µM]": 49}
{"Structure (SMILES)": "Cc1cc(C)cc([C@@H]2C[C@H]2C(=O)NC(C(=O)NC2CC2)c2ccc(C)c(C)c2)c1 (stereo partly drawn)", "cell line": "BHK-21", "technique": "MTT", "time": "24 h", "CC50 [µM]": "~10"}
{"Structure (SMILES)": "C[C@H]1[C@H](OC(=O)CCC(=O)O)O[C@@H]2O[C@@]3(C)CC[C@H]4[C@H](C)CC[C@@H]1[C@@]24OO3", "cell line": "Vero", "technique": "WST-1", "time": "18 h", "CC50 [µM]": 29.2}
{"Structure (SMILES)": "Nc1ccc(-c2ccc(Nc3cc(S(=O)(=O)O)c(N)c4c3C(=O)c3ccccc3C4=O)cc2)c(S(=O)(=O)O)c1", "cell line": "BHK-21", "technique": "MTT", "time": "42 h", "CC50 [µM]": 177}
